DAGLB inhibitor: diacylglycerol lipase beta (human) inhibition; Q8NCG7; HEK293T DAGLB membrane lysate, EnzChek fluorogenic substrate; inhibition, % at 5.17 µM; hit rate 0.059% among 340,000; in the data active = inhibition above about 34%;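 note: 0% = enzyme with vehicle and 100% = wells lacking enzyme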
Target sequence (Q8NCG7 whole entry, looked up): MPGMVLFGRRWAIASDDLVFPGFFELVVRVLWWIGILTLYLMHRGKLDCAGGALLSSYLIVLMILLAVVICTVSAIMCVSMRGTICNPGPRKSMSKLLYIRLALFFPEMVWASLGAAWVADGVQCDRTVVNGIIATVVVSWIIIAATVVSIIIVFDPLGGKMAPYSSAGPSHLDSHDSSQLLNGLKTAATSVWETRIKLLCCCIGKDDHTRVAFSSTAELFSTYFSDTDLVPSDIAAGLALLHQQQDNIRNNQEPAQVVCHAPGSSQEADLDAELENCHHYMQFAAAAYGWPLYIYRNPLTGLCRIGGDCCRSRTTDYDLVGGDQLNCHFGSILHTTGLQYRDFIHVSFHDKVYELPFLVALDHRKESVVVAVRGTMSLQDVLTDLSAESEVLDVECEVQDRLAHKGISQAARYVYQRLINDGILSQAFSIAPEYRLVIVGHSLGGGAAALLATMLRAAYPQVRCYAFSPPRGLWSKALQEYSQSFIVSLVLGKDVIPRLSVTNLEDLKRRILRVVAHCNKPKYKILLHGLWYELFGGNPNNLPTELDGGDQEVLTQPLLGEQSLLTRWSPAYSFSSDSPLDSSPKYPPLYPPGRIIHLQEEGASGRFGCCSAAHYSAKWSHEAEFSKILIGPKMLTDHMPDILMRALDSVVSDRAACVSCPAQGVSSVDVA
HTRA1 inhibitor: inhibitors of human serine peptidase HTRA1 | hit rate 0.5% among 340,000 | AID 504803 | recombinant HTRA1, FP-rhodamine activity-based probe, fluorescence polarization | inhibition, % at 5.96 µM; in the data active = inhibition above about 36%;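 note: 0% = enzyme with DMSO and 100% = wells lacking enzyme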
LEDGF integ inh: blocks HIV-1 LEDGF/p75-dependent DNA integration; TR-FRET IN-LEDGF/p75 DNA integration, Eu/Cy5; inhibition, % at 3.7 µM; hit rate 0.64% among 370,000; AID 743269;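 active = inhibition above the screen-wide mean plus 3 SD, cut at about 13% in these data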;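 note: signal is the Cy5 over europium emission ratio at 671 and 618 nm; 0% = plate median of compound wells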
rCAG binder: binds r(CAG) RNA repeats. inhibition, % at 3 µM. hit rate 1.3% among 370,000. r(CAG) RNA repeat, TO-PRO-1 dye displacement fluorescence;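 active = inhibition above the plate cutoff, the mean of all test compounds on that plate plus 3 SD, cut at about 35% in these data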;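 note: 0% = DMSO alone and 100% = 100 µM mitoxantrone as full dye displacement; higher means more dye released from RNA so lower well fluorescence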
mABHD4 FP: inhibitors of mouse ABHD4 | Q8VD66 | purified mABHD4, FP-Rh probe fluorescence polarization | inhibition, % at 8.92 µM | hit rate 0.54% among 370,000 | AID 720543;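 active = inhibition exceeding the mean over every tested compound plus 3 SD, cut at about 30% in these data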;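 note: 0% = plate median of compound wells and 100% = S159A mutant with DMSO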
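Test system: mABHD4 protein | Buffer or medium: HEPES pH 7.0 buffer, 150 mM NaCl, 0.01% Pluronic F-127 | Probe or stimulus: FP-Rh fluorescent activity-based probe, added after compound pre-incubation | Timing: Pre-incubation 45 min, probe exposure 60 min, at 25 °C | Technique: Fluorescence polarization, excitation 525 nm, emission 598 nm, BODIPY TMR filters | Repeats: Single well per compound (singlicate)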
PRMT1 inh: PRMT1 (human) inhibition, primary screen | Q99873 | recombinant PRMT1, activity-based probe fluorescence polarization | inhibition, % at 2.79 µM | hit rate 1.3% among 370,000 | AID 652257;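 active = inhibition above about 21% made by adding two undisclosed values, limit read from the data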
rCAG bind conf: r(CAG) RNA repeat binding, confirmation; shares compounds with rCAG binder; TO-PRO-1 dye displacement fluorescence; inhibition, % at 3 µM; hit rate 70% among 4,300;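 active = inhibition above a per-plate cutoff, the mean inhibition of sample wells plus 3 SD, cut at about 35% in these data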;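 note: loss of TO-PRO-1 fluorescence as compound displaces dye from 1x1 AA loop RNA; 0% = DMSO only wells and 100% = 100 µM mitoxantrone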
DNA CAG counter: DNA CAG dye complex inhibition counter-screen; shares compounds with rCAG binder; d(CAG) DNA oligo TO-PRO-1 dye displacement, fluorescence; inhibition, % at 3 µM; hit rate 94% among 4,300; AID 652068;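 active = inhibition above its plate's cutoff, the mean test-well inhibition plus 3 SD, cut at about 4.8% in these data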;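 note: 0% = DNA dye mix with DMSO and 100% = 100 µM mitoxantrone; hits displace the dye from DNA and so lower well fluorescence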
DNA CAG DR: DNA CAG dye complex inhibition, dose response counter-screen; shares compounds with rCAG binder; DNA CAG/GTC duplex TO-PRO-1 dye displacement fluorescence; IC50, µM; hit rate 20% among 250; in the data active = IC50 below about 10 µM
PRMT1 confirm: confirmation of human PRMT1 inhibitors; shares compounds with PRMT1 inh; recombinant His-PRMT1, activity-based probe fluorescence polarization; inhibition, % at 2.79 µM; hit rate 42% among 3,300; AID 687036;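 active = mean inhibition across replicates above the hit cutoff derived for the earlier primary screen, cut at about 22% in these data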
ABHD4 confirm: ABHD4 (mouse) inhibition, FP confirmation | shares compounds with mABHD4 FP | inhibition, % at 8.92 µM | hit rate 55% among 1,800 | AID 720658 | purified mABHD4, FP-Rh probe fluorescence polarization;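 active = mean inhibition across replicates above the hit cutoff set in the primary screen, cut at about 30% in these data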;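 note: 0% = wild-type ABHD4 with DMSO and 100% = catalytically dead S159A mutant with DMSO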
IN multimer act: HIV-1 integrase multimerization activation, counter-screen. hit rate 17% among 2,000. AID 1053131. activation, % at 7.7 µM. shares compounds with LEDGF integ inh. TR-FRET HIV-1 integrase multimerization, biochemical; in the data active = activation above about 8.9%
TRFRET interf: optically interferes with TR-FRET readout in LEDGF counter-screen; shares compounds with LEDGF integ inh; TR-FRET optical interference counterscreen, HIV-1 IN multimerization; inhibition, % at 7.7 µM; 2,000 tested, under 10 active; AID 1053135;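 active = inhibition above the mean over all tested compounds plus 3 SD, which no compound reached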;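 note: 0% = integrase with antibodies and DMSO and 100% = antibodies without integrase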
LEDGF integ conf: confirmation of HIV-1 LEDGF/p75-dependent integration inhibitors | shares compounds with LEDGF integ inh | TR-FRET LEDGF/p75-dependent HIV-1 integration, biochemical | inhibition, % at 3.7 µM | hit rate 36% among 2,000; in the data active = inhibition above about 14%
Starred values were filed as active, the others as inactive; i = inactive; . = not tested or not shown. The list is not random: actives were taken first. Their share in the collection is about 3.2%.

SMILES	DAGLB inhibitor	HTRA1 inhibitor	LEDGF integ inh	rCAG binder	mABHD4 FP	PRMT1 inh	rCAG bind conf	DNA CAG counter	IN multimer act	TRFRET interf	LEDGF integ conf	others
COCc1cc(N2CCN(C(=O)OC(C)(C)C)C[C@@H]2C)ccc1N1CC[C@H](O)C1	.	.	17*	10	35*	58*	.	.	4	-18	2	PRMT1 confirm=7;ABHD4 confirm=14
O=C(O)CN1C(=O)S/C(=C\c2ccc3c(c2)OCO3)C1=O	1	-2	0	2	2	33*	.	.	.	.	.	PRMT1 confirm=4
O=[N+]([O-])c1c(NCCCO)cc(SCc2ccco2)c2nonc12	-1	11	38*	47*	54*	64*	6	2	5	-23	1	ABHD4 confirm=16
COc1cc(-n2nnnc2SC)c(OC)cc1Cl	2	-7	0	-1	-4	6	.	.	.	.	.
O=C1/C(=C/c2ccco2)SC(=S)N1c1cccnc1	2	21	93*	65*	31*	46*	55*	26*	16*	-80	66*	PRMT1 confirm=20;ABHD4 confirm=6
CN(C)c1ccc(N=Nc2ccccc2C(=O)OCC(=O)N2CCCC2)cc1	27	7	2	-1	5	-1	.	.	.	.	.
O=C1c2ccccc2C(=O)c2[nH]c(=O)[nH]c21	0	11	3	7	21	3	.	.	.	.	.
O=C1C(=Cc2cn(-c3ccccc3)nc2-c2ccc(OCc3ccccc3)cc2)SC(=S)N1CCS(=O)(=O)O	.	.	1	59*	-106	43*	72*	49*	.	.	.	PRMT1 confirm=5
COc1ccccc1CN1CCNC(=O)C1CC(=O)NCc1csc(C)n1 (configuration not stated)	2	5	1	-3	8	2	.	.	.	.	.
O=C(Nc1nc(-c2ccc3ccccc3c2)cs1)c1ccc(N2C(=O)CCC2=O)cc1	-1	4	-2	5	3	16	.	.	.	.	.
S=C(NCCN1CCOCC1)N/N=C/c1cccs1	-1	-8	1	-2	1	-3	.	.	.	.	.
COCc1cc(=O)n2[nH]c(-c3ccsc3-n3c(C)ccc3C)cc2n1	1	35	81*	40*	15	45*	39*	17*	.	.	.	PRMT1 confirm=4
C=CCN(CC=C)S(=O)(=O)c1ccc(C(=O)Nc2nnc(CSC)o2)cc1	4	-1	-4	13	-4	-4	.	.	.	.	.
COc1ccccc1N(O)C1CC(=O)N(c2ccc(Br)cc2)C1=O (configuration not stated)	7	11	1	27	34*	42*	.	.	.	.	.	PRMT1 confirm=50*;ABHD4 confirm=28
S=c1[nH]nc(COc2ccccc2)n1/N=C/c1ccc(Br)s1	9	-14	4	44*	-11	26*	33	8.1*	.	.	.	PRMT1 confirm=12
Cc1cc(O)c(-c2cc(C(=O)Nc3cccnc3)[nH]n2)cc1C	1	-5	-8	13	1	2	.	.	.	.	.
COc1ccc(S(=O)(=O)Nc2cc(SCC(=O)O)c(O)c3ccccc23)cc1	-11	34	21*	38*	49*	52*	48*	18*	9	-31	33*
O=C(OCC(=O)c1c[nH]c2ccccc12)c1cc(S(=O)(=O)N2CCOCC2)ccc1F	0	-21	-3	12	-4	-1	.	.	.	.	.
CCCCC1(C)OC(=O)C(=Cc2ccc(-c3ccc(Cl)c(C(=O)O)c3)o2)C(=O)O1 (configuration not stated)	6	9	2	2	6	7	.	.	.	.	.
CSc1cccc(CNC(=O)C2CCC(=O)N(CC3CCCCC3)C2)c1 (configuration not stated)	-2	2	6	-6	-8	2	.	.	.	.	.
N#Cc1c(SCC(=O)Nc2ccc(Cl)cc2Cl)sc2c(O)cc(=O)[nH]c12	10	-27	7	44*	-2	30*	27	13*	.	.	.	PRMT1 confirm=4
O=C(CCl)c1cc2c3c(c1)CC(=O)N3CCC2	-4	-3	2	2	3	8	.	.	.	.	.
COc1ccc(NC(=O)c2cc(-c3ccc(C)o3)nc3ccccc23)c(OC)c1	.	.	2	2	-4	6	.	.	.	.	.
Cc1cc(/C=C2\SC(=S)NC2=O)c(C)n1C	10	29	38*	51*	21	23*	22	7.9*	14*	-49	12
Cn1ccnc1SCCNC(=O)CCc1nnc(CCCCc2ccccc2)o1	1	5	2	-5	0	-4	.	.	.	.	.
Cc1cc(C)cc(OCC(=O)Nc2nc(-c3cccnc3)cs2)c1	-2	6	-1	5	-10	35*	.	.	.	.	.	PRMT1 confirm=13
O=S(=O)(c1cc(O)ccc1O)c1cccc2c(S(=O)(=O)c3cc(O)ccc3O)cccc12	0	5	16*	43*	-10	12	36*	24*	22*	-109	41*
CC(C)(C)c1ccc(C(=O)N/C(=C\c2ccco2)C(=O)Nc2ccccc2C(=O)O)cc1	12	-18	20*	62*	-5	46*	68*	29*	2	-10	26*	PRMT1 confirm=1
Cc1cccc(N2CCN(C(=O)c3ccc(Cl)c(S(=O)(=O)NCc4ccco4)c3)CC2)c1C	0	-25	2	-2	-10	-2	.	.	.	.	.

Screens (PubChem)
